Measurements as given in ChEMBL document CHEMBL1828561, “Identification of a potent and selective free fatty acid receptor 1 (FFA1/GPR40) agonist with favorable physicochemical and in vitro ADME properties” (J Med Chem, 2011).
Converted amounts (≈) assume the structure as drawn.

Assays:
[1] = target: T1, Free fatty acid receptor 1 (Homo sapiens, UniProt O14842); experiment: Agonist activity at human FFA1 receptor expressed in human 1321N1 cells assessed as calcium mobilization by fluorescence spectrophotometry; format: functional, cell-based
[2] = target: T1, Free fatty acid receptor 1; experiment: Agonist activity at human FFA1 receptor expressed in human 1321N1 cells assessed as calcium mobilization by fluorescence spectrophotometry relative to 10 uM TUG-20; format: functional, cell-based
How it was run: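 Human FFA1 stably expressed in 1321N1 cells kept under G418 selection, 30000–40000 cells/well. After 24 h, washed in Krebs-HEPES pH 7.4 and loaded 1 h at 37 °C with 1.5 μM Oregon Green 488 BAPTA-1/AM. Compound injected at 10-fold concentration at 37 °C; fluorescence ex 485/em 520 nm over 50 × 0.4 s. Efficacy as % of maximal response to 10 μM TUG-20.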

[3] = Aqueous solubility of the compound in PBS at pH 7.4; format: physicochemical
How it was run: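 Solubility measured in PBS at pH 7.4.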

[4] = Octanol-phosphate buffer partition coefficient, log D of the compound at pH 7.4 by HPLC analysis; format: physicochemical
[5] = Chemical stability of the compound in PBS at 37 degC for 12 days; format: physicochemical; conditions: read-out: Stability
How it was run: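 Stability followed in PBS at 37 °C over 12 days.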

[6] = Plasma protein binding in human; format: ADME, cell-free; conditions: read-out: PPB (converted)
Liver = experiment: Metabolic stability in human liver S9 fraction; format: ADME, subcellular
CYP1A2 = target: T2, CYP1A2 (Homo sapiens, UniProt P05177); experiment: Inhibition of CYP1A2 at 10 uM; format: ADME
T2 sequence (P05177 whole entry): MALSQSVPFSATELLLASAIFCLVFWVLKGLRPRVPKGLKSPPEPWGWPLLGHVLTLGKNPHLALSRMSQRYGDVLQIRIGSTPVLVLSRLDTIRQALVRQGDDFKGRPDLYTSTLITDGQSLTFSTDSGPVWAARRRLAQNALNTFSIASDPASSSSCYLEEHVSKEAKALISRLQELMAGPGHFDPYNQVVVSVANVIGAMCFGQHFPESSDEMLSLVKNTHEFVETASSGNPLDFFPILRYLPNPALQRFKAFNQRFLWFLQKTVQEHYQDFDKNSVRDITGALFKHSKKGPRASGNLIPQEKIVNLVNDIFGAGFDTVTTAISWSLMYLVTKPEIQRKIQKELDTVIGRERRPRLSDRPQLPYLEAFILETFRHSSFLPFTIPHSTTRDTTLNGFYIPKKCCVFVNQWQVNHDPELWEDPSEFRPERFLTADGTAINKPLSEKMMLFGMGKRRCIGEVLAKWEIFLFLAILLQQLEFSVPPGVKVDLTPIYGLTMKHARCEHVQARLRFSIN

CYP2C9 = CYP2C9 (Homo sapiens, UniProt P11712); experiment: Inhibition of CYP2C9 at 10 uM; format: ADME
CYP2C19 = CYP2C19 (Homo sapiens, UniProt P33261); experiment: Inhibition of CYP2C19 at 10 uM; format: ADME
CYP2D6 = CYP2D6 (Homo sapiens, UniProt P10635); experiment: Inhibition of CYP2D6 at 10 uM; format: ADME
CYP3A4 = CYP3A4 (Homo sapiens, UniProt P08684); experiment: Inhibition of CYP3A4 at 10 uM; format: ADME
[7] = Inhibition of P-glycoprotein at 100 uM
How it was run: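 P-glycoprotein inhibition tested at 100 μM compound.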

[8] = Apparent permeability from apical to basolateral side of human Caco2/TC7 cells; format: ADME, cell-based; conditions: Caco-2
How it was run: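 Caco-2 TC7 monolayers, apical to basolateral transport at pH 6.5 apical/7.4 basolateral.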

[9] = Octanol-water partition coefficient, log D of the compound at pH 7.4 by HPLC analysis; format: physicochemical
How it was run: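 Distribution between n-octanol and water (PBS), pH 7.4, determined experimentally.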

[10] = Apparent permeability across methotrexate treated human HT-29 cells; format: ADME, cell-based
How it was run: (§1)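 HT29-MTX mucus-producing cells, passage 32, grown 23 days (TEER > 750 Ω cm²). Compound at 100 μM (10 mM DMSO stock diluted 1:100 in buffer). […] Non-permeated drug measured for recovery. Monolayer integrity checked by 20 μM carboxyfluorescein after 1 h and TEER.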

[11] = Permeability across methotrexate treated human HT-29 cells assessed as compound recovery; format: ADME, cell-based; conditions: read-out: Activity; how it was run: as §1

T1 sequence (O14842 whole entry): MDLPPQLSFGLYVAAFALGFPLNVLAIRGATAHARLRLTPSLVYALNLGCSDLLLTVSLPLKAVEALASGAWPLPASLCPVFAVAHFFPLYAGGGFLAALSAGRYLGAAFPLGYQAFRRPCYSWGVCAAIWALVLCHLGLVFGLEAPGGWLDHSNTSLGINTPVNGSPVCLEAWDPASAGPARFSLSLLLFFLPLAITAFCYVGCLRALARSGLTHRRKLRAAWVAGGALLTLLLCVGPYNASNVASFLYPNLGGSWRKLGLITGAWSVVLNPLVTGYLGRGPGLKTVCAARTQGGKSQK
CYP2C19, sequence (P33261 whole entry): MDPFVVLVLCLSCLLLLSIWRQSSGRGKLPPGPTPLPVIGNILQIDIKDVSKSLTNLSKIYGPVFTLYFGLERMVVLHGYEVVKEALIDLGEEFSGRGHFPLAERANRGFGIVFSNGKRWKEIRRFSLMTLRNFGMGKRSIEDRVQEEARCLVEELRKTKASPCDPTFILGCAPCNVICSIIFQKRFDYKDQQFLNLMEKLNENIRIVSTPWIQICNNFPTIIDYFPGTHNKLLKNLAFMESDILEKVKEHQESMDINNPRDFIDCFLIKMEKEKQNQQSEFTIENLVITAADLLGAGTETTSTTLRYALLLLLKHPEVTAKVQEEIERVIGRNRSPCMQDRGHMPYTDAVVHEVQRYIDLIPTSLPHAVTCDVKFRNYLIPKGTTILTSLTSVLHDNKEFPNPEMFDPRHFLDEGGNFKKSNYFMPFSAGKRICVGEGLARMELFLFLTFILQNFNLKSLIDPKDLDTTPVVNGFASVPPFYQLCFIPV
CYP3A4, sequence (P08684 whole entry): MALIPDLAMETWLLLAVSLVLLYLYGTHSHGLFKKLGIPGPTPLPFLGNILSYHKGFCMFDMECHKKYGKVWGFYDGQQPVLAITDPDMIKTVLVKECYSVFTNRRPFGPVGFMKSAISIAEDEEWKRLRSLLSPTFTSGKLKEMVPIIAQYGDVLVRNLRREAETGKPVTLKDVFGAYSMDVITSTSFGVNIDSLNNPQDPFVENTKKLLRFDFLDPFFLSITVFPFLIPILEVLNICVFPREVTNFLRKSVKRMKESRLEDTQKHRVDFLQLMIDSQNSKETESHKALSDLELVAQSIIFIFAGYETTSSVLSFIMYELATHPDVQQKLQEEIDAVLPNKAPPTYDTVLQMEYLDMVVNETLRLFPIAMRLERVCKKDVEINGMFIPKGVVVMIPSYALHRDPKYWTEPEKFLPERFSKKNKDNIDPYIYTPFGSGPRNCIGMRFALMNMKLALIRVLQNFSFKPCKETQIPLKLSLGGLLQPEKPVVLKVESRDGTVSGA
CYP2D6, sequence (P10635 whole entry): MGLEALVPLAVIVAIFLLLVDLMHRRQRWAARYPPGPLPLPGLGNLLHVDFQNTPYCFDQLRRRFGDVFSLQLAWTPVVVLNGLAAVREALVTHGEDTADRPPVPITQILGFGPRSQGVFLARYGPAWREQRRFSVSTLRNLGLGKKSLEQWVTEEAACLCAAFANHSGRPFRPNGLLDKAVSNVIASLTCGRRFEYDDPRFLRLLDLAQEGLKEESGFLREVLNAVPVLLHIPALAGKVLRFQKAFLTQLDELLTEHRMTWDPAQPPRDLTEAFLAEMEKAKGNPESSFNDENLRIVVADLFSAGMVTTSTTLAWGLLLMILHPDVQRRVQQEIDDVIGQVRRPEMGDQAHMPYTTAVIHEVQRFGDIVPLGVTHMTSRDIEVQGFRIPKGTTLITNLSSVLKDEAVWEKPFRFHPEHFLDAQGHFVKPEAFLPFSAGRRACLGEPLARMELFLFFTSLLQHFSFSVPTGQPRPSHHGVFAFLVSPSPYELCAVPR
CYP2C9, sequence (P11712 whole entry): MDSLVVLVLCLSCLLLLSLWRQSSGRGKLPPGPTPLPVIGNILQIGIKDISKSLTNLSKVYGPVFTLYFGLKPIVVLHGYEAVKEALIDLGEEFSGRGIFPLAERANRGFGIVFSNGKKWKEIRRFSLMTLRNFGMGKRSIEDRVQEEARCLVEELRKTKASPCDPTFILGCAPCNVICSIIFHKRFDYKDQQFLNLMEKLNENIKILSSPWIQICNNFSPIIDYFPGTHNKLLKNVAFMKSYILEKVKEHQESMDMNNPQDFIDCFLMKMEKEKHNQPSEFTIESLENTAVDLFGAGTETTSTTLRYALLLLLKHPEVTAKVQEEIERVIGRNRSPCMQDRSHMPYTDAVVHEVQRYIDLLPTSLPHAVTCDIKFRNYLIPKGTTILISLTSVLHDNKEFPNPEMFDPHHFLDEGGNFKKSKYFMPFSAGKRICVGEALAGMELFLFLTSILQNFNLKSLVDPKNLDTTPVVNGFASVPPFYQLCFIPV

| SMILES | EC50 [1] | Efficacy [2] | further results |
| --- | --- | --- | --- |
| Cc1c(C#Cc2ccc(CCC(=O)O)cc2)ccnc1F | 120 nM | 101% | – |
| Cc1ccsc1C#Cc1ccc(CCC(=O)O)cc1 | 75.9 nM | 100% | – |
| O=C(O)CCc1ccc(C#Cc2ccnc(Oc3ccccc3)c2)cc1 | 479 nM | 94% | – |
| Cc1cc(C#Cc2ccc(CCC(=O)O)cc2)ccn1 | – | 102% | – |
| O=C(O)CCc1ccc(C#Cc2ccnc(Cl)c2Cc2ccccc2)cc1 | 794 nM | 101% | – |
| O=C(O)CCc1ccc(C#Cc2ncccc2[N+](=O)[O-])cc1 | – | 87% | – |
| O=C(O)CCc1ccc(C#Cc2cccnc2)cc1 | 6030 nM | 96% | – |
| O=C(O)CCc1ccc(C#Cc2cncs2)cc1 | 3890 nM | 99% | – |
| O=C(O)CCc1ccc(C#Cc2cccs2)cc1 | 251 nM | 97% | – |
| O=C(O)CCc1ccc(C#Cc2ccnc(-c3ccccc3)c2)cc1 | 186 nM | 97% | – |
| O=C(O)CCc1ccc(C#Cc2ccnc(Cl)n2)cc1 | 9120 nM | 131% | – |
| O=C(O)CCc1ccc(C#Cc2ccccn2)cc1 | 13200 nM | 98% | – |
| COc1cc(C#Cc2ccc(CCC(=O)O)cc2)ccn1 | 525 nM | 98% | – |
| O=C(O)CCc1ccc(C#Cc2ccnc3cc(Cl)ccc23)cc1 | 79.4 nM | 125% | – |
| O=C(O)CCc1ccc(C#Cc2cccnc2Cl)cc1 | 603 nM | 91% | – |
| Cc1ccccc1-c1cc(C#Cc2ccc(CCC(=O)O)cc2)ccn1 | 1070 nM | 92% | – |

| SMILES | EC50 [1] | Efficacy [2] | further results |
| --- | --- | --- | --- |
| COc1nccc(C#Cc2ccc(CCC(=O)O)cc2)n1 | 9550 nM | 109% | – |
| Cc1ccccc1C#Cc1ccc(CCC(=O)O)cc1 | 45.7 nM | 102% | solubility [3]: 174 µM (≈ 46 µg/mL); logD [4]: 2.34; remaining at 288 h [5]: 99.9%; fraction unbound [6]: 0.023; Stability (Liver): 26%; inhibition at 10 µM (CYP1A2): -8%; inhibition at 10 µM (CYP2C9): -25%; inhibition at 10 µM (CYP2C19): -1%; inhibition at 10 µM (CYP2D6): 0%; inhibition at 10 µM (CYP3A4): -4%; inhibition [7]: 6.6%; Papp A→B [8]: 87 ×10⁻⁶ cm/s; logD [9]: 2.34 |
| O=C(O)CCc1ccc(C#Cc2ccc(Cl)nc2)cc1 | 708 nM | 98% | – |
| C=CCc1c(C#Cc2ccc(CCC(=O)O)cc2)ccnc1Cl | 316 nM | 97% | – |
| Cc1c(C#Cc2ccc(CCC(=O)O)cc2)ccnc1Cl | 135 nM | 101% | – |
| Cc1cnc(Cl)nc1C#Cc1ccc(CCC(=O)O)cc1 | 4270 nM | 121% | – |
| O=C(O)CCc1ccc(C#Cc2ccnc(Cl)c2)cc1 | 295 nM | 94% | – |
| Cc1cnc(F)c(C#Cc2ccc(CCC(=O)O)cc2)c1 | 661 nM | 98% | – |
| O=C(O)CCc1ccc(C#Cc2ccncc2)cc1 | 4070 nM | 100% | – |
| CC(C(=O)O)c1cccc(C(=O)c2ccccc2)c1 (centres undefined) [KETOPROFEN] | – | – | Papp [10]: 15.1 ×10⁻⁶ cm/s; recovery [11]: 80% |
| Cc1cnc(F)cc1C#Cc1ccc(CCC(=O)O)cc1 | 178 nM | 99% | – |
| O=C(O)C1CC1c1ccc(C#Cc2cc(Cl)nc(Cl)c2)cc1 (racemic) | – | 96% | – |
| O=C(O)CCc1ccc(C#Cc2ccnc(F)c2)cc1 | 513 nM | 98% | – |
| Cc1cccc(C#Cc2ccc(CCC(=O)O)cc2)n1 | 6170 nM | 108% | – |
| Cc1c(C#Cc2ccc(CCC(=O)O)cc2)cc(Cl)nc1Cl | 43.7 nM | 91% | – |
| Cc1cc(C#Cc2ccc(CCC(=O)O)cc2)nc(Cl)n1 | 2750 nM | 110% | – |
